Assay [1] concerns TLX-5. Description: (§1) In vivo antitumor activity against the TLX5 lymphoma cell line in mouse species CBA/CA after intraperitoneal administration (inoculum cells-2x10E5,sc) at the dose of 20 mg/kg. It counts as functional. The procedure, abridged:
(§2)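 CBA/CA mice were inoculated with 2 × 10^5 TLX5 lymphoma cells. Drug given intraperitoneally in 10% Me2SO in arachis oil, 5 mice per dose, and the experiment lasted 60 days. Survivors at 60 days were recorded. T/C % = mean death day of treated animals / mean death day of control animals.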

Assay [2] has as its system TLX-5. The experiment in a line: In vivo antitumor activity against the TLX5 lymphoma cell line in mouse species CBA/CA after intraperitoneal administration (inoculum cells-2x10E5,sc) at the dose of 40 mg/kg. The assay is classed as functional. The procedure, abridged:
as §2

For assay [3], the system named is TLX-5. Description: In vivo antitumor activity against the TLX5 lymphoma cell line in mouse species CBA/CA after intraperitoneal administration (inoculum cells-2x10E5,sc) at the dose of 80 mg/kg. It counts as functional. The procedure, abridged: as §2
In assay [4] the test system is TLX-5. Description: (§3) In vivo antitumor activity against the TLX5 lymphoma cell line in mouse species CBA/CA after intraperitoneal administration (inoculum cells-2x10E5,sc) at the dose of 160 mg/kg. The assay is classed as functional. A digest of the protocol:
(§4)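 CBA/CA mice were implanted sc with 2 × 10^5 TLX5 lymphoma cells. Compound was given ip on day 3 in 10% Me2SO in arachis oil, over 60 days, in groups of 5. T/C% = mean death day of treated/mean death day of controls. Survivors to day 60 were counted.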

For assay [5], the system named is TLX-5. The experiment in a line: In vivo antitumor activity against the TLX5 lymphoma cell line in mouse species CBA/CA after intraperitoneal administration (inoculum cells-2x10E5,sc) at the dose of 20 mg/kg on 5th day. The assay is classed as functional.
For assay [6], the system named is TLX-5. Description: In vivo antitumor activity against the TLX5 lymphoma cell line in mouse species CBA/CA after intraperitoneal administration (inoculum cells-2x10E5,sc) at the dose of 320 mg/kg on 5th day. The assay is classed as functional.
In assay [7] the test system is TLX-5. The experiment in a line: In vivo antitumor activity against the TLX5 lymphoma cell line in mouse species CBA/CA after intraperitoneal administration (inoculum cells-2x10E5,sc) at the dose of 40 mg/kg on 5th day. The assay is classed as functional.
Assay [8] deals with TLX-5. Description: In vivo antitumor activity against the TLX5 lymphoma cell line in mouse species CBA/CA after intraperitoneal administration (inoculum cells-2x10E5,sc) at the dose of 80 mg/kg on 5th day. The assay is classed as functional.
Assay [9] deals with L1210. The experiment in a line: In vivo antitumor activity against the L1210 leukemia cell line in mouse species B6D2F1 after peroral administration (inoculum cells-10E5,ip) at the dose of 80 mg/kg on 10th day. The assay is classed as functional. Conditions: route oral. The procedure, abridged:
(§5)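 B6D2F1 mice were inoculated with 10^5 L1210 leukemia cells, ip or iv as the line states. Compound was given orally as a suspension in 1% (carboxymethyl)cellulose in water, dosed on day 1 or 3, over 28–39 days. T/C% = mean death day of treated/mean death day of controls. Survivors to the end were counted in groups of 7–8.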

Assay [10] concerns TLX-5. The experiment in a line: In vivo antitumor activity against the TLX5 lymphoma cell line in mouse species CBA/CA after intraperitoneal administration (inoculum cells-2x10E5,sc) at the dose of 10 mg/kg on 5th day. It counts as functional.
Assay [11] concerns TLX-5. Description: In vivo antitumor activity against the TLX5 lymphoma cell line in mouse species CBA/CA after intraperitoneal administration (inoculum cells-2x10E5,sc) at the dose of 5 mg/kg on 5th day. The assay is classed as functional.
Assay [12] deals with TLX-5. The description is as §3. It counts as functional. The procedure, abridged:
as §2
This is another data set of the same source.

For assay [13], the system named is TLX-5. The experiment in a line: In vivo antitumor activity against the TLX5 lymphoma cell line in mouse species CBA/CA after intraperitoneal administration (inoculum cells-2x10E5,sc) at the dose of 320 mg/kg. It counts as functional. A digest of the protocol: as §2
Assay [14] has as its system TLX-5. The experiment in a line: In vivo antitumor activity against the TLX5 lymphoma cell line in mouse species CBA/CA after intraperitoneal administration (inoculum cells-2x10E5,sc) at the dose of 160 mg/kg on 5th day. It counts as functional.
The test system of assay [15] is TLX-5. Description: In vivo antitumor activity against the TLX5 lymphoma cell line in mouse species CBA/CA after intraperitoneal administration (inoculum cells-2x10E5,sc) at the dose of 320 mg/kg on 3rd day.
For assay [16], the system named is L1210. The experiment in a line: In vivo antitumor activity against the L1210 leukemia cell line in mouse species B6D2F1 after peroral administration (inoculum cells-10E5,iv) at the dose of 40 mg/kg. The assay is classed as functional. Conditions: route oral.
Assay [17] concerns L1210. The experiment in a line: In vivo antitumor activity against the L1210 leukemia cell line in mouse species B6D2F1 after peroral administration (inoculum cells-10E5,iv) at the dose of 10 mg/kg. It counts as functional. Particulars: route oral.
The subject of assay [18] is L1210. Description: In vivo antitumor activity against the L1210 leukemia cell line in mouse species B6D2F1 after peroral administration (inoculum cells-10E5,iv) at the dose of 20 mg/kg. The assay is classed as functional. Particulars: route oral.
The subject of assay [19] is L1210. The experiment in a line: In vivo antitumor activity against the L1210 leukemia cell line in mouse species B6D2F1 after peroral administration (inoculum cells-10E5,iv) at the dose of 10 mg/kg on 7th day. The assay is classed as functional. Conditions: route oral.
Assay [20] deals with L1210. Description: In vivo antitumor activity against the L1210 leukemia cell line in mouse species B6D2F1 after peroral administration (inoculum cells-10E5,iv) at the dose of 40 mg/kg on 7th day. Conditions: route oral. It counts as functional. The procedure, abridged: as §5
Assay [21] concerns TLX-5. The experiment in a line: In vivo antitumor activity against the TLX5 lymphoma cell line in mouse species CBA/CA after intraperitoneal administration (inoculum cells-2x10E5,sc) at the dose of 10 mg/kg. It counts as functional.
For assay [22], the system named is L1210. The experiment in a line: In vivo antitumor activity against the L1210 leukemia cell line in mouse species B6D2F1 after peroral administration (inoculum cells-10E5,iv) at the dose of 20 mg/kg on 7th day. Particulars: route oral. The assay is classed as functional. The procedure, abridged:
as §5

In assay [23] the test system is L1210. The experiment in a line: In vivo antitumor activity against the L1210 leukemia cell line in mouse species B6D2F1 after peroral administration (inoculum cells-10E5,iv) at the dose of 200 mg/kg. It counts as functional. Particulars: route oral.
The subject of assay [24] is L1210. The experiment in a line: In vivo antitumor activity against the L1210 leukemia cell line in mouse species B6D2F1 after peroral administration (inoculum cells-10E5,iv) at the dose of 100 mg/kg. It counts as functional. Particulars: route oral.
Assay [25] deals with L1210. Description: In vivo antitumor activity against the L1210 leukemia cell line in mouse species B6D2F1 after peroral administration (inoculum cells-10E5,iv) at the dose of 50 mg/kg. It counts as functional. Conditions: route oral.
For assay [26], the system named is L1210. Description: In vivo antitumor activity against the L1210 leukemia cell line in mouse species B6D2F1 after peroral administration (inoculum cells-10E5,iv) at the dose of 100 mg/kg on 7th day. Conditions: route oral. The assay is classed as functional. A digest of the protocol: as §5
In assay [27] the test system is L1210. Description: In vivo antitumor activity against the L1210 leukemia cell line in mouse species B6D2F1 after peroral administration (inoculum cells-10E5,iv) at the dose of 200 mg/kg on 10th day. Particulars: route oral. The assay is classed as functional. The procedure, abridged:
as §5

Assay [28] relates to L1210. Description: In vivo antitumor activity against the L1210 leukemia cell line in mouse species B6D2F1 after peroral administration (inoculum cells-10E5,iv) at the dose of 50 mg/kg on 7th day. The assay is classed as functional. Conditions: route oral. The procedure, abridged:
as §5

Assay [29] relates to L1210. Description: In vivo antitumor activity against the L1210 leukemia cell line in mouse species B6D2F1 after peroral administration (inoculum cells-10E5,ip) at the dose of 10 mg/kg on 10th day. The assay is classed as functional. Conditions: route oral. The procedure, abridged: as §5
Assay [30] relates to L1210. Description: In vivo antitumor activity against the L1210 leukemia cell line in mouse species B6D2F1 after peroral administration (inoculum cells-10E5,iv) at the dose of 200 mg/kg on 7th day. It counts as functional. Particulars: route oral. A digest of the protocol: as §5
Assay [31] has as its system TLX-5. The experiment in a line: In vivo antitumor activity against the TLX5 lymphoma cell line in mouse species CBA/CA after intraperitoneal administration (inoculum cells-2x10E5,sc) at the dose of 640 mg/kg. The assay is classed as functional. The procedure, abridged: as §2
Assay [32] has as its system TLX-5. Description: In vivo antitumor activity against the TLX5 lymphoma cell line in mouse species CBA/CA after intraperitoneal administration (inoculum cells-2x10E5,sc) at the dose of 640 mg/kg on 5th day. It counts as functional.
The test system of assay [33] is L1210. Description: In vivo antitumor activity against the L1210 leukemia cell line in mouse species B6D2F1 after peroral administration (inoculum cells-10E5,iv) at the dose of 5 mg/kg on 7th day. It counts as functional. Particulars: route oral.
For assay [34], the system named is TLX-5. The assay is described as §1. It counts as functional. A digest of the protocol:
as §4
The source holds these as a separate data set.

Consider `O=C(NC1CCCCC1)c1ncn2c(=O)n(CCCl)nnc12`, for which the T/C in assay [1] is 109%; in [2], 125%; in [3], greater than 277%. Also, the Survivors in assay [4] is listed as 0; in assay [5] it was 0; in assay [6] it was 0; in [7] it was 0; in assay [8], 1.

Regarding `CNC(=O)c1ncn2c(=O)n(CCCl)nnc12`, the Survivors in [9], in assay [10], in assay [11] and in assay [8] was 0 each time. This compound also showed a T/C in [1] greater than 154%.

For `CCSC(=O)c1ncn2c(=O)n(CCCl)nnc12`, the T/C is listed as 119% in [12]; 106% in [1]; 125% in [13]; 104% in assay [2]; 108% in [3]. The Survivors in assay [14], in assay [5], in assay [7], in assay [8] and in assay [15] was 0 throughout.

Regarding `O=C(NCCCl)c1ncn2c(=O)n(CCCl)nnc12`, the T/C is on record as 227% in assay [16]; 121% in assay [17]; 183% in assay [18]; 103% in assay [21]; 142% in assay [1]; greater than 361% in assay [2]. In addition, the Survivors in assay [19] turned out to be 0; in [20], 0; in [10], 0; in assay [5], 0; in [7], 3; in assay [8] it was 0. In [22], this compound came in with a Survivors of 0.

Take `CC(C)(C)NC(=O)c1ncn2c(=O)n(CCCl)nnc12`: the T/C amounted to 307% in assay [23], 149% in assay [24] and 132% in assay [25]. For the same compound, the Survivors in assay [26], in [27] and in assay [28] was 0 throughout.

As to `CN(C)C(=O)c1ncn2c(=O)n(CCCl)nnc12`, the Survivors in [29], in assay [9], in assay [14] and in [5] was 0 each time.

With `O=C(N[N+](=O)[O-])c1ncn2c(=O)n(CCCl)nnc12`, the T/C is listed as greater than 354% in [12], 109% in assay [1], 101% in assay [2] and 118% in assay [3]. The Survivors in assay [14] is listed as 2; in assay [5], 0; in assay [6] it was 0; in [7], 0; in assay [8], 0.

Consider `O=C(NO)c1ncn2c(=O)n(CCCl)nnc12`, for which the T/C in [23] is 218%; in assay [24], 187%. Also, the Survivors in assay [26] and in [30] was 0 throughout.

On to `O=C(NOCc1ccccc1)c1ncn2c(=O)n(CCCl)nnc12`, for which the T/C in assay [23], in [24] and in assay [25] was 98% each time. In addition, the Survivors in [26], in assay [30] and in assay [28] was 0 throughout.

As to `[N-]=[N+]=NC(=O)c1ncn2c(=O)n(CCCl)nnc12`, the T/C amounted to 101% in assay [21], 97% in [1], 96% in assay [2] and 106% in [3]. For the same compound, the Survivors in assay [10], in assay [14], in assay [5], in assay [7] and in [8] was 0 in each case.

For `COC(=O)c1ncn2c(=O)n(CCCl)nnc12`, the T/C in assay [12] is 123%; in [1] it was 106%; in assay [13], 140%; in assay [2], 110%; in assay [3] it was 110%. In addition, the Survivors in assay [14], in assay [5], in [6], in [7] and in assay [8] was 0 each time.

For `CCOC(=O)CNC(=O)c1ncn2c(=O)n(CCCl)nnc12`, the T/C is reported as 105% in assay [12], 114% in assay [13], 139% in [31] and 96% in [3]. Also, the Survivors in [14], in assay [6], in assay [32] and in [8] was 0 throughout.

Regarding `O=C(Nc1ccccc1)c1ncn2c(=O)n(CCCl)nnc12`, the Survivors in [14], in [5], in assay [6], in [7] and in assay [8] was 0 each time.

With `NC(=O)c1ncn2c(=O)n(CCCl)nnc12` [MITOZOLOMIDE], the Survivors in assay [19], in assay [33], in [10], in [34], in assay [11] and in [22] was 0 in each case.

For the origin of these results see ChEMBL document CHEMBL1125112, “Antitumor imidazotetrazines. 20. Preparation of the 8-acid derivative of mitozolomide and its utility in the preparation of active antitumor agents” (1990).
